The source of these data is ChEMBL document CHEMBL5325427.

≈ marks a conversion by molar mass, not a printed value. Calls of active or inactive are those of the source. No cut-off for these calls is given here.

In series [1] the target is Replicase polyprotein 1ab (Severe acute respiratory syndrome coronavirus 2, UniProt P0DTD1). Put plainly: Inhibition of recombinant SARS CoV-2 PL protease incubated for 2 hrs followed by substrate addition and measured after 1 hr by fluorescence based analysis.
In a further series the test system is Vero C1008. In words: Cytotoxicity against African green monkey Vero E6 cells measured after 72 hrs by crystal violet staining based analysis. The format is toxicity, cell-based. The settings on record: chlorocebus sabaeus, vero c1008, 72 h. The essentials: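 Vero-E6 cells were seeded at 3 × 10^5 cells/mL, grown 24 h at 37 °C with 5% CO2, then given graded compound concentrations in triplicate for 72 h. Stocks were made in 10% DMSO in DMEM. Cells were fixed in 10% formalin, stained with 0.1% crystal violet, dissolved in methanol and read at A570. CC50 was taken by nonlinear regression of log concentration versus normalised response against untreated cells.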

In series [2] the test system is SARS-CoV-2. In words: Antiviral activity against SARS-CoV-2 NRC-03-nhCoV infected in african green monkey Vero E6 cells assessed as inhibition of viral growth pre-infected cells with virus for 1 hr followed by compound addition for 1 hr and measured after 72 hrs by crystal violet staining based analysis. The note with it: Severe acute respiratory syndrome coronavirus 2, NRC-03-nhCoV, Vero C1008. The format is functional, organism-based.

Series [3] is described as follows: Aqueous solubility of the compound in PBS buffer at pH 7.4 at 200 uM by microplate reader method. Type of series: physicochemical.
Series [4] can be described thus: Stability in CD-1 mouse liver microsomes assessed as half life at 1 uM in presence of NADPH by LC-MS-MS analysis. Type of series: ADME, Microsome.
Series [5] in a line: Stability in CD-1 mouse liver microsomes assessed as compound remaining at 1 uM measured after 60 mins in absence of NADPH by LC-MS-MS analysis. Type of series: ADME, Microsome. The settings on record: read-out: Stability. The essentials:
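Compound was incubated in liver microsomes without NADPH. Percent remaining was measured after 60 min.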
A general note: Liver microsomes are a subcellular fraction often used to study metabolism.

Series [6] relates to SARS-CoV-2. Put plainly: Antiviral activity against SARS CoV-2 HCoV-19/Egypt/NRC-1/2020 infected in human Caco-2 cells assessed as reduction in spike RNA expression at 20 ug/ml pre-infected with virus for 1 hr followed by cell addition for 1 hr and measured after 6 to 12 hrs by RT-PCR analysis. The note with it: Severe acute respiratory syndrome coronavirus 2, dose 20.0 µg/ml, time 8-14 hrs. The format is functional, organism-based.

Series [7] has as its system SARS-CoV-2. In words: Antiviral activity against SARS CoV-2 HCoV-19/Egypt/NRC-1/2020 infected in human Caco-2 cells assessed as inhibition of ORFb1 RNA at 20 ug/ml pre-infected with virus for 1 hr followed by cell addition for 1 hr and measured after 1 to 12 hrs by RT-PCR analysis relative to control. Type of series: functional. The note with it: Severe acute respiratory syndrome coronavirus 2, HCoV-19/Egypt/NRC-1/2020, Caco-2, time 3-14 hrs.

Series [8] deals with SARS-CoV-2. Put plainly: Antiviral activity against SARS CoV-2 infected in human Caco-2 cells assessed as reduction in INF-alpha expression at 20 ug/ml preincubated with cells for 24 hrs followed by viral infection and measured after 1 to 3 hrs by real-time PCR assay. The settings on record: Severe acute respiratory syndrome coronavirus 2, dose 20.0 µg/ml, time 25-28 hrs. The format is functional, organism-based.

Series [9] in a line: Toxicity in Balb/c mouse assessed as effect on body weight loss at 25 to 100 mg/kg, ip administered as single dose measured upto 15 days. The format is organism-based. The note with it: in vivo, 360 h, dose 25-100 mg/kg, time < 15 day.
The nature of series [10]: Toxicity in Balb/c mouse assessed as change in histological variation in liver at 12.5 to 25 mg/kg by H and E staining based analysis. Type of series: organism-based. The note with it: in vivo, dose 12.5-25 mg/kg. In short, it runs like this: (§1)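 After the 14-day daily intraperitoneal dosing (12.5 or 25 mg/kg, female Balb/c), liver, kidney, spleen, heart and lung were fixed 24 h in 10% neutral-buffered formalin and paraffin-embedded. Sections of 4 μm were stained with H&E. Lesions were scored nil 0, mild 1, moderate 2, severe 3.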

The nature of series [11]: Toxicity in Balb/c mouse assessed as change in histological variation in spleen at 12.5 to 25 mg/kg by H and E staining based analysis. Type of series: organism-based. The note with it: in vivo, dose 12.5-25 mg/kg. The essentials:
as §1

Series [12] can be described thus: Toxicity in Balb/c mouse assessed as change in histological variation in kidney at 12.5 to 25 mg/kg by H and E staining based analysis. Type of series: organism-based. The settings on record: in vivo, dose 12.5-25 mg/kg. In short, it runs like this: as §1
Series [13] is described as follows: Toxicity in Balb/c mouse assessed as histological changes in heart by measuring toxicity score at 12.5 to 25 mg/kg by H and E staining based analysis. The settings on record: in vivo, dose 12.5-25 mg/kg. Type of series: organism-based. The essentials: as §1
Series [14] in a line: Toxicity in Balb/c mouse assessed as histological changes in lung by measuring toxicity score at 12.5 to 25 mg/kg by H and E staining based analysis. The settings on record: in vivo, dose 12.5-25 mg/kg. The format is organism-based. The essentials: as §1
Series [15] in a line: Toxicity in Balb/c mouse assessed as effect on ALT at 12.5 to 25 mg/kg. Type of series: organism-based. The note with it: in vivo, dose 12.5-25 mg/kg. In short, it runs like this: (§2)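 Female Balb/c mice were randomised to vehicle (0.5% DMSO in PBS) or 12.5 or 25 mg/kg intraperitoneally daily for 14 days, then followed 12 days after treatment. Body weight, haematology and blood chemistry were compared with vehicle controls; n = 3–5.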

Series [16] is described as follows: Toxicity in Balb/c mouse assessed as effect on total bilirubin at 12.5 to 25 mg/kg. The format is organism-based. The note with it: in vivo, dose 12.5-25 mg/kg. The essentials: as §2
Series [17] can be described thus: Toxicity in Balb/c mouse assessed as effect on glucose at 12.5 to 25 mg/kg. Type of series: organism-based. The settings on record: in vivo, dose 12.5-25 mg/kg. In short, it runs like this:
as §2

For series [18], the system named is SARS-CoV-2. Put plainly: Antiviral activity against SARS- CoV-2 infected in Vero E6 cells assessed as virucidal activity pretreated with cells for 24 hrs followed by viral infection for 1 hr and measured after 1 hr by plaque assay relative to control. Type of series: functional, Severe acute respiratory syndrome coronavirus 2. The settings on record: time 26 hrs.

For `COc1ccc2[nH]c3c(c2c1)C[C@]1(OC)CC[C@H]2c4[nH]c5ccccc5c4CCN2[C@@H]1C3`, the IC50 in [1] was 91.2 nM; with SARS-CoV-2 [2] it was 12.1 µg/mL (≈ 28.3 µM). This molecule also had a CC50 in the series on Vero C1008 of 55.63 µg/mL (≈ 130 µM). The molecule further came in with a solubility at 200 µM in [3] of 166 µM (≈ 71 µg/mL). The t1/2 in series [4] is over 1 h. Further, in series [5], the remaining at 1 h, 1 µM came to 108%. The outcome in the series on SARS-CoV-2 [6] and with SARS-CoV-2 [8] was Active. In the series with SARS-CoV-2 [7], the inhibition at 20 µg/mL was over 70%. Moreover, the Activity result is on record as “Non-Toxic” in [9]; “Non-Toxic” in series [10]; “Non-Toxic” in series [11]; “Non-Toxic” in series [12]; 0 in series [13]; 0 in series [14]. Also, the Activity result in series [15] was “Non-Toxic”; in series [16], “Non-Toxic”; in [17] it was “Non-Toxic”; with SARS-CoV-2 [18], over 90%.

Broadly, the IC50 is the concentration at which inhibition is half-maximal. In general, CC50 refers to the concentration that lowers cell viability or growth by half. By solubility is commonly meant the dissolved amount per volume that the medium holds. By inhibition is commonly meant the share of the control response that was lost under treatment.
